# Compound activity: PubChem BioAssay, The Scripps Research Institute Molecular Screening Center
# An excerpt weighted towards active compounds, which were near 1.5% of everything screened.
# MsrA inhibitor = inhibitors of bovine MsrA; inhibition, % at 15.5 µM; purified bovine MsrA, absorbance read-out; AID 651718; 360,000 compounds, 0.75% hits; in the data active means inhibition above about 4.5%;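 further: 0% = vehicle wells with enzyme and 100% = reference inhibitor wells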
# bovine MsrA act = activates bovine MsrA enzyme; AID 602163; activation, % at 10.6 µM; 360,000 compounds, 0.3% hits; purified bovine MsrA, absorbance read-out; in the data active means activation above about 7.5%;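 further: 0% = vehicle and 100% = reference activator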
# proCasp7 act = activates human procaspase-7, counter-screen for procaspase-3 activators | activation, % at 8.5 µM | P55210 | 330,000 compounds, 0.093% hits | AID 463210 | recombinant procaspase-7, Ac-DEVD-pNA absorbance 405 nm; D23A/D198A/D206A triple mutant, cannot self-cleave; scale: DMSO 0, 5 µM enzyme 100;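 active means percent activation above the screen-wide mean plus 3 SD, cut at about 25% in these data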
# Target sequence (P55210 whole entry D23A/D198A/D206A): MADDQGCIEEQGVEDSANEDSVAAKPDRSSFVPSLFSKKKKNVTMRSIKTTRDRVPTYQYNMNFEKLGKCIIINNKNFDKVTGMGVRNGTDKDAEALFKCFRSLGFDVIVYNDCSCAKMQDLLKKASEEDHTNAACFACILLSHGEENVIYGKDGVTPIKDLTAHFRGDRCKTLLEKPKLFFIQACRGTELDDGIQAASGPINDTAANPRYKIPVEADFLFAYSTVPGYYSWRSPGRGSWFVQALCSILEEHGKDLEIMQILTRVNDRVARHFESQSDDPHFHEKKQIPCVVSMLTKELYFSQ
#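 Assay system – Uncleavable procaspase-7 mutant enzyme · Quantity – 2 µM procaspase-7 mutant as dispensed · Times – 1 h preincubation, 2 h reaction · Dosing – single nominal 8.5 µM compound dose, 0.8% DMSO final · Buffer or medium – Zinc-free 50 mM HEPES buffer, pH 7.4, with NaCl and Triton X-100 · Detection – Epi-absorbance of released pNA at 405 nm, two timepoints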
# Tb MetRS inh = Trypanosoma brucei MetRS inhibition; inhibition, % at 11.9 µM; 360,000 compounds, 0.4% hits; purified T. brucei MetRS, ATP depletion, Kinase-Glo luminescence; AID 624268;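 active means inhibition above a per-plate cutoff of the control wells' mean inhibition plus 3 SD, cut at about 5.5% in these data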;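 further: 0% = DMSO wells median and 100% = median of wells with control inhibitor compound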
#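 Dosing: 11.9 µM single point; system: parasite MetRS enzyme; technique: luminescence of leftover ATP; times: 15 min enzyme-compound preincubation, 2 h reaction, 10 min detection, 25 °C; replicates: each compound tested once; read-out basis: percent inhibition relative to median high and low control wells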
# procasp3 activ = activates human procaspase-3; activation, % at 8.5 µM; 330,000 compounds, 0.11% hits; AID 463141; recombinant procaspase-3 D3A, Ac-DEVD-pNA absorbance 405 nm; P42574;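 active means activation above the mean of all tested compounds plus 3 SD, cut at about 21% in these data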;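 further: 0% = DMSO alone and 100% = DMSO wells spiked with extra 5 µM PC-3 D3A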
# Target sequence (P42574 whole entry D9A/D28A/D175A): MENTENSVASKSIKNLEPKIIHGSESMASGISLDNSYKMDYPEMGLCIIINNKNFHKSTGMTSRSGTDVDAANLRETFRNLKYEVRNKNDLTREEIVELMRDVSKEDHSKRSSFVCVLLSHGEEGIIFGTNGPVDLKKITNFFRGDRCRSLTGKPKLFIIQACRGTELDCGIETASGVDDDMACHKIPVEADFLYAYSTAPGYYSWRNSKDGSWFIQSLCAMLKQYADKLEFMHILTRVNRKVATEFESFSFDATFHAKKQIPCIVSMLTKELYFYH
#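 System: Procaspase-3 D3A mutant. Medium: Zinc-free 300 mM NaCl, 50 mM HEPES, 0.01% Triton X-100. Schedule: 1 h preincubation plus 2 h reaction at 25 °C. Measured by: 405 nm absorbance of p-nitroaniline, reads at 0 and 120 min. Read-out: percent activation relative to control range.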
# MsrA act confirm = bovine methionine sulfoxide reductase A activation confirmed; shares compounds with bovine MsrA act; purified bovine MsrA, absorbance read-out; activation, % at 10.6 µM; 1,000 compounds, 12% hits; AID 602270; in the data active means activation above about 4%;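 further: enzyme coupled to thioredoxin and thioredoxin reductase with NADPH; 0% = vehicle wells and 100% = reference activator wells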
# Active calls of the source: *; x = no result given.
SMILES,MsrA inhibitor,bovine MsrA act,proCasp7 act,Tb MetRS inh,procasp3 activ,MsrA act confirm
O=C(N/N=C/c1cccs1)C1COc2ccccc2O1 (centres undefined),0.7,8.6*,-0.1,-0.6,1.3,-1.9
COc1ccc(-c2nnc(SCC(=O)NC(=O)NCc3ccccc3)o2)cc1,0.3,9.7*,6.0,0.5,-2.4,-1.1
COC(=O)[C@]12C[C@H](CC(=O)NCc3ccc(OC)c(OC)c3)C(=O)N(Cc3ccc4c(c3)OCO4)C1=C[C@H](COCc1ccccc1)O[C@@H]2C,-0.4,x,x,x,x,x
CCOC(=O)C(Oc1ccc2c(-c3ccc(OC)cc3)cc(=O)oc2c1C)c1ccccc1 (centres undefined),-0.5,-1.1,-10.7,-0.3,-2.9,x
Cc1ccc(-c2csc3nc(C)n(N)c(=O)c23)o1,-0.1,-5.8,1.4,-0.8,-4.3,x
COc1cc(/C=N/NC(=S)N/N=C/c2cc(OC)c(OC)c(OC)c2)cc(OC)c1OC,1.4,-0.5,-20.4,-0.9,-9.0,x
CC(=O)N1CCN(C(=O)c2cccc(S(=O)(=O)N3CCN(c4ccccc4)CC3)c2)CC1,-0.8,-2.7,0.0,-0.2,-1.6,x
CC(C)C[C@H]1COc2ccc(Cl)cc2S(=O)(=O)N1,-0.5,x,x,x,x,x
COc1ccc(C(=O)NC=C2C(=O)OC(C)(C)OC2=O)cc1,1.5,-4.4,0.8,-0.9,-5.0,x
O=C(NCCN1CCOCC1)c1c(Cl)cccc1Cl,-1.0,-0.4,6.7,-1.0,-1.6,x
Cc1ccc(S(=O)(=O)N2CCCc3nc(C)c(C)cc32)cc1,-0.5,x,x,x,x,x
CCOc1ccc(-c2cccc(NC(=O)COc3ccccc3)c2)nn1,x,8.8*,-1.3,0.2,7.4,1.0
COc1ccc(CCNS(=O)(=O)c2ccc(C3CNC(=O)C3)cc2)cc1OC (centres undefined),0.0,9.5*,-0.7,-0.1,17.1,-1.7
CN(C)CCCn1c2c(c(SCC(=O)Nc3cccc4ccccc34)nc1=O)CCCC2,-0.7,11.2*,9.2,-0.3,-3.6,0.5
C[C@H](c1ccccc1)N1C[C@@H](COCc2ccccc2)Oc2cccc(N3CCCCC3)c2S1(=O)=O,-0.1,x,x,x,x,x
COCc1cc(=O)[nH]c(=S)[nH]1,1.4,9.9*,7.1,-0.4,12.2,5.0*
O=C(COC(=O)c1ccc(Cl)nc1)NCc1ccc(F)cc1,0.0,-3.1,6.8,-0.3,2.1,x
CC1CN(C(=O)c2cccc(S(=O)(=O)N3CCN(c4ccccc4)CC3)c2)CC(C)O1 (centres undefined),-0.1,9.1*,-3.6,-0.3,-2.8,-2.2
Cc1nnc(N/N=C\c2ccc(-c3ccccc3[N+](=O)[O-])o2)n1N,2.5,17.5*,-0.6,0.3,-12.5,-6.2
CCN1CCN(c2ccc(S(=O)(=O)N3CCCCC3)cc2NC(=O)c2cccc(C)c2)CC1,-0.5,9.3*,11.1,-0.4,-5.0,-1.8
COc1cccc(C(=O)N2CCC[C@@H]2C(=O)N2CCC[C@H]2C(=O)NCc2ccccc2)c1,0.2,x,x,x,x,x
COC(=O)[C@]12C[C@H](CC(=O)NCCCN3CCCC3=O)C(=O)N(Cc3ccccc3)C1=C[C@H](C(C)C)O[C@@H]2C1CC1,-0.6,x,x,x,x,x
O=C(CSc1nc2cc(Cl)ccc2s1)c1cc2ccccc2o1,2.1,9.9*,-13.7,-0.2,-6.5,-1.9
CCOC(=O)c1csc(-c2snnc2C)n1,0.3,8.0*,4.3,0.2,5.3,-4.7
C=CCN=C1NC(c2cccc(F)c2)C(C(=O)OC)=C(C)N1C (centres undefined),1.1,x,x,x,x,x
SMILES,MsrA inhibitor,bovine MsrA act,proCasp7 act,Tb MetRS inh,procasp3 activ,MsrA act confirm
CCOC(=O)C1(Cc2ccccc2)CCN(Cc2csc(C(C)=O)c2)CC1,2.3,9.8*,3.5,0.3,-6.6,-1.2
COC(=O)[C@H](NC(=O)c1cc(-c2ccccc2)nc2ccccc12)c1ccccc1,0.9,9.4*,-10.4,-0.4,4.6,-0.2
Cc1cccc(N2CCN(C3=NC(=O)C(=C4CCCCC4)S3)CC2)c1,1.1,8.0*,1.1,0.2,-1.3,-0.3
Cc1cccc(NC(=O)C2(C)CC3c4ccccc4C2c2ccccc23)c1 (centres undefined),-0.5,8.9*,4.0,-0.3,2.3,-0.1
O=C(C[n+]1cc(-c2ccccc2)n2c1CCC2)c1cccs1,2.2,8.9*,2.4,-0.2,8.8,0.0
CCCCN(CC)C(=O)c1cc2c(=O)n3cccc(C)c3nc2s1,0.8,10.3*,3.5,-1.2,-5.8,-2.5
CCN(CC)CCCn1c2c(c(SCC(=O)Nc3cccc4ccccc34)nc1=O)CCC2,1.0,-2.6,5.9,-0.4,1.7,x
O=c1cc(Cc2ccccc2)[nH]c(=S)[nH]1,0.6,1.8,6.8,-0.1,9.5,x
COc1cc(F)ccc1Oc1cccc2c1S(=O)(=O)N([C@H](C)c1ccccc1)C[C@@H](COCc1ccccc1)O2,0.1,x,x,x,x,x
CC(C)(C)OC(=O)N[C@H]1C=C[C@@H](CC(=O)OCC(F)(F)F)C1,0.0,x,x,x,x,x
COc1ccc2oc(C(=O)OCC(=O)N3C(C)CCCC3C)c(C)c2c1 (centres undefined),-0.4,-2.7,14.0,-0.5,1.4,x
O=S(=O)(Nc1ccccc1Cl)c1ccc(NS(=O)(=O)c2cccs2)cc1,-0.8,7.7*,3.7,0.3,9.8,0.3
CCCCOC(=O)CCn1c(=S)oc2ccccc21,-0.7,20.7*,1.3,-0.2,2.1,-1.9
Cc1cccc(C)c1OCC(=O)NNC(=O)CNC(=O)c1ccc(OC(F)F)cc1,-0.6,8.1*,11.4,-0.4,-2.4,-1.4
CCN1CCN(c2nc(N)c([N+](=O)[O-])c(Nc3ccc(C)c(C)c3)n2)CC1,2.0,-0.1,4.1,0.0,-8.2,x
O=C(NCCc1ccccc1Cl)[C@@H]1CCCN1C(=O)[C@@H](NS(=O)(=O)c1ccc(F)cc1F)c1ccccc1,0.4,x,x,x,x,x
COc1ccccc1C(=O)N1CCN(C(=O)[C@H](CCc2ccccc2)NC(=O)[C@H]2O[C@@H](n3cnc4c(N)ncnc43)[C@H](O)[C@@H]2O)CC1,-0.7,x,x,x,x,x
CCN1CCN(C(=O)c2ccc3c(=O)n(C4CCCC4)c(=S)[nH]c3c2)CC1,1.0,8.8*,1.3,-0.5,3.4,0.2
CCOC(=O)CNC(=O)c1ccccc1Br,-0.1,20.9*,9.9,-1.1,-3.5,-0.9
CC12CN(C(=O)c3ccccc3)C3(C#N)CC1CCC23C (centres undefined),-0.6,13.5*,7.4,-0.2,-3.1,-0.3
Oc1cc(O)cc(C=Cc2ccc(O)c(O)c2)c1,3.4,x,x,x,x,x
COc1cc2c(cc1OC)C(c1cc([N+](=O)[O-])ccc1O)NCC2 (centres undefined),0.1,9.0*,-4.2,-0.5,-0.1,-7.3
CNC[C@@H]1OCc2cnnn2CCCC(=O)N([C@@H](C)CO)C[C@H]1C,2.0,x,x,x,x,x
Cc1nnc(N/N=C/c2ccccc2O)n1N,-0.2,8.8*,-16.8,0.6,-9.2,-1.4
CC[C@H](C)[C@@H](C(=O)NCCCCCCCCCCC(=O)N1CCNCC1)n1cc(CCCCN=C(N)N)nn1,0.3,9.3*,1.1,-0.2,-1.6,-0.3
